NPY2 pot ag – potentiators or agonists of human neuropeptide Y receptor Y2. 220,000 compounds, 0.45% hits. activation, % at 3.6 µM. cells expressing NPY-Y2, potentiator/agonist read-out. P49146; in the data active means activation above about 27%;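 further: cells stimulated with NPY near EC25 plus isoproterenol at EC100; 0% = vehicle plus submaximal agonist and 100% = vehicle plus saturating agonist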
EP2 antag – inhibitors of human EP2 prostaglandin E2 receptor; 260,000 compounds, 0.52% hits; C6 glioma cells expressing human EP2, cAMP TR-FRET; cells stimulated with saturating PGE2; P43116; inhibition, % at 25 µM; AID 1422;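 active means percent inhibition above 40 after rounding to a whole number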;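 further: rat C6 glioma host cells with rolipram phosphodiesterase inhibitor present; the protocol text gives 20 µM as final concentration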
Target sequence (P43116 whole entry, looked up): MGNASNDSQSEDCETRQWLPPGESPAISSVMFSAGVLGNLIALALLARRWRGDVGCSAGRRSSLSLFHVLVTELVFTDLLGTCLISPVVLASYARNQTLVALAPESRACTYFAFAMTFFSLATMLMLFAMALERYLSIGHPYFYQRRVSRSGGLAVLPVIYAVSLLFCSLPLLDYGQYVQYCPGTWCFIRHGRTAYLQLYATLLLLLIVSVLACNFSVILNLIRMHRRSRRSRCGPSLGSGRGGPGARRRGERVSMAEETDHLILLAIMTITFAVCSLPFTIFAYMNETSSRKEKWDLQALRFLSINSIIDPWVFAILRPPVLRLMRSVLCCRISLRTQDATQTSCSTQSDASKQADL
EP2 mod – modulators of human EP2 prostaglandin E2 receptor. P43116. EP2-expressing cells, cAMP HTRF FRET, PGE2 co-stimulation. induction, % at 25 µM. 260,000 compounds, 0.83% hits;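 active means compounds whose cAMP rise, as percent of the full-agonist control response, exceeds 60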;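 further: rat C6 glioma line stably carrying human EP2 under a CMV promoter; the protocol text gives 20 µM as final concentration; 100% = response of wells given 1 µM PGE2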
NPY-Y2 antag – antagonists of human neuropeptide Y receptor Y2; P49146; 140,000 compounds, 0.99% hits; inhibition, % at 2.7 µM; NPY-Y2 expressing cells, antagonist mode;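 further: 0% = vehicle with agonist challenge and 100% = reference antagonist with challenge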
NPY-Y1 PAM-ag – human NPY-Y1 potentiation or agonism, primary screen; P25929; NPY-Y1 expressing cells, potentiator/agonist activation; activation, % at 3.6 µM; 220,000 compounds, 0.37% hits; AID 1304; in the data active means activation above about 33%, passing the limit was not always enough;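 further: cells stimulated with NPY at EC10 then isoproterenol at EC100; 0% = low agonist plus stimulus and 100% = saturating agonist plus stimulus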
NPY-Y1 antag – NPY-Y1 (human) receptor antagonism | P25929 | HEK293-CNG Y1 cells, membrane potential fluorescence; NPY at EC95, then isoproterenol | inhibition, % at 3.6 µM | 200,000 compounds, 1% hits;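 active means inhibition above the campaign mean inhibition of all tested compounds plus 3 SD, cut at about 20% in these data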;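 further: 0% = DMSO wells given NPY plus isoproterenol and 100% = isoproterenol alone without NPY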
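Assay system: HEK293 Y1/CNG channel cell line; Doses: single compound dose of 3.6 µM, 0.4% DMSO; Timing: dye 3 h, compound 60 min room temperature, stimulation 45 min; Technique: Membrane-potential fluorescent dye readout; Measure: % inhibition of NPY effect.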
NPY-Y1 ant conf – human NPY-Y1 antagonism, confirmation; shares compounds with NPY-Y1 antag; HEK293-CNG NPY-Y1, membrane potential fluorescence, cAMP; NPY challenge against isoproterenol-raised cAMP; inhibition, % at 3.6 µM; 1,200 compounds, 21% hits; AID 1254; in the data active means inhibition above about 20%;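 further: 0% = vehicle with agonist plus stimulus and 100% = stimulus alone without agonist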
NPY2 antag ctr – antagonizes human NPY-Y2, counter-screen to NPY-Y1 antagonists. shares compounds with NPY-Y1 antag. HEK293 NPY-Y2 CNG membrane potential fluorescence, antagonism; cells given NPY, then isoproterenol. inhibition, % at 3.6 µM. 1,200 compounds, 28% hits. AID 1255;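 further: 0% = DMSO with agonist challenge and 100% = reference antagonist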
The depositor's hits bear a star; x = no result given. Most compounds without a hit are left out; they make up all but 2.8% or so of the library. Unless noted, no stated cut-off is given here; in the data, active means inhibition above about 17%; inactive means the rest.

SMILES	NPY2 pot ag	EP2 antag	EP2 mod	NPY-Y2 antag	NPY-Y1 PAM-ag	NPY-Y1 antag	NPY-Y1 ant conf	NPY2 antag ctr
COc1ccc(CN2CCC(CO)(CCOc3ccccc3)CC2)c(OC)c1C	-22	4	-57	x	-15	24*	11	17
CCN1CCN(CC(O)COCC2COc3ccccc3O2)CC1 (configuration not stated)	4	3	19	x	25	-3	x	x
Cn1c(=O)[nH]c(=O)c2c1nc(Br)n2CCCCCl	x	14	14	x	x	x	x	x
Cc1cccc(Nc2c3c(nc4ccccc24)CCC3)c1	-28	18	-41	x	-29	x	x	x
Oc1cc2ccccc2cc1-c1n[nH]c(=S)o1	-29	6	5	15	-26	40*	19	14
CC(=O)Nc1ccc(N(C(=O)c2ccco2)C(C(=O)NC2CCCC2)c2cccnc2)cc1 (configuration not stated)	x	18	22	x	x	x	x	x
CCCCOc1c(Cl)cc(CNC(C)(C)CO)cc1OCC	-14	15	5	7	-35	24*	7	6
CCCNNC(=O)C(O)(c1cccc(C)c1)c1cccc(C)c1	-1	11	32	10	-11	26*	2	7
Cc1c(N=Cc2ccc(-c3ccc(Cl)cc3)o2)c(=O)n(-c2ccccc2)n1C	-21	7	9	-1	-10	11	x	x
CCc1ccc(CNCc2ccc(OCC(O)CN(C)Cc3ccccc3)cc2)nc1 (configuration not stated)	-19	5	-26	x	-7	26*	17	27*
Cc1cc(C)c2[nH]c(=O)c(CN(Cc3ccco3)C(=O)NC3CCCCC3)cc2c1	x	6	27	x	x	x	x	x
COc1ccc(OC)c(CCNC(=O)CS(=O)(=O)Cc2nc(-c3ccccc3C)oc2C)c1	-47	x	-33	16	-41	21*	7	7
Cc1ccccc1NC(=O)COC(=O)c1ccccn1	x	8	-45	x	x	x	x	x
CCN(CC)C(=O)/C(=C\c1ccc(Br)cc1)NC(=O)c1ccccc1OC	-5	5	17	6	-35	23*	13	9
COc1ccc(NC(=O)COc2ccc3oc(-c4ccc(OC)cc4)cc(=O)c3c2)cc1	x	7	1	x	x	x	x	x
CCOc1cc(C2C3=C(CC(C)(C)CC3=O)Nc3n[nH]c(C)c32)ccc1O (configuration not stated)	-10	7	0	x	-16	42*	26*	40*
COc1ccccc1CN1C[C@@H]2C[C@@H](C3=Cc4cc(Cl)ccc4OC3)N3CCC[C@@]23C1=O	-19	9	12	x	-18	24*	19	13
CCN1CCN(c2ccc(NC(=O)c3ccccc3Cl)cc2)CC1	x	9	-51	x	x	x	x	x
Cc1ccc(NC(=O)OCc2cn(-c3ccc(Cl)cc3)nn2)cc1	-7	x	7	15	-21	29*	18	18*
CC(C)c1ccc(N(CC(=O)N2CCN(C)CC2)S(C)(=O)=O)cc1	x	8	0	x	x	x	x	x
COc1ccc2c(c1)c1nnc(SCC(=O)OC3CCCCC3)nc1n2C	x	10	6	x	x	x	x	x
COc1ccc2c(c1)CCc1cc(C(=O)O)sc1-2	-40	6	10	x	-46	x	x	x
CCOc1ccc(S(=O)(=O)N2c3ccccc3CC2C)cc1 (configuration not stated)	-10	8	-16	15	-27	38*	8	17*
Cc1c2c(nc3c(C(=O)NC4CCCCC4C)cnn13)CCCC2 (configuration not stated)	-12	x	52	8	-22	20*	13	22*
CC(C)(C)c1ccc(-c2cn(-c3ccc(Br)cc3)c3[n+]2CCCS3)cc1	-4	13	-65	x	-46	55*	68*	32*
SMILES	NPY2 pot ag	EP2 antag	EP2 mod	NPY-Y2 antag	NPY-Y1 PAM-ag	NPY-Y1 antag	NPY-Y1 ant conf	NPY2 antag ctr
FC(F)(F)COc1nc(OCC(F)(F)F)nc(N2CCN(c3ccccc3)CC2)n1	-10	5	33	9	-13	28*	9	8
COc1ccc(NC2SC(=O)N(c3ccc(C)c(C)c3)C2=O)cc1 (configuration not stated)	x	4	-14	x	x	x	x	x
C/C=C(/C(=C/C)c1ccc(O)cc1)c1ccc(O)cc1	12	11	29	4	4	0	x	x
CNCCCOc1cccc(OC(C)C)c1	-24	x	-17	1	-37	-1	x	x
Cc1csc(NC(=O)c2cc(-c3ccccc3)nc3ccccc23)n1	-30	5	6	13	-105	22*	19	12
CCSc1nc(C2CC2)cc(-c2cccs2)c1C#N	-17	12	46	3	-18	22*	7	8
O=C(O)CSc1nnc2c3ccccc3c3ccccc3c2n1	x	31	-18	x	x	x	x	x
Cc1ccc(C)c(SCc2noc(C(=O)NCC3CCCO3)c2C(=O)O)c1 (configuration not stated)	-20	9	11	10	-26	21*	22*	13
C=CCc1ccccc1OCCSc1nc2ccc([N+](=O)[O-])cc2s1	-2	12	6	11	2	21*	16	16
COC(=O)c1c(NC(=O)C2COc3ccccc3O2)sc2c1CCN(Cc1ccccc1)C2 (configuration not stated)	-28	4	18	15	-17	22*	31*	24*
CCOc1ccc(NC(=O)Cn2nnc(-c3ccc(OCC)c(OCC)c3)n2)cc1	x	11	-7	x	x	x	x	x
Cc1ccc(NC(=S)N(CCN(C)C)Cc2cc3cc(C)cc(C)c3[nH]c2=O)cc1	-11	13	-44	7	-11	25*	1	8
CCCCCCCCCC[n+]1cccc2c3ccccc3ccc21	-6	25	-11	x	-11	50*	48*	37*
CCN1CCN(C(=O)CN(c2ccc(Cl)cc2C)S(C)(=O)=O)CC1	x	18	2	x	x	x	x	x
Cc1ccccc1CCN(Cc1cc2ccc(C)c(C)c2[nH]c1=O)C(=O)c1ccncc1	x	10	-85	x	x	x	x	x
CC(=O)N1[C@@H]2CC3C4CC=C5C[C@@H](O)CC[C@]5(C)C4CC[C@]3(C)[C@@]21C(C)=O (some centres not stated)	1	9	13	-2	8	5	x	x
COc1cc(NC(=O)c2ccc(Cl)cc2)c(OC)cc1Cl	-47	1	-6	15	-40	31*	7	8
CCOC(=O)CC(=O)CSc1nc2c(C)c(C)ccc2cc1CC	x	9	52	x	x	x	x	x
CCOC(=O)C1(Cc2ccccc2)CCN(Cc2cccn2-c2cccnc2)CC1	-8	15	-1	x	-9	30*	15	8
CCCCCC(=O)Nc1nc(C)c(-c2csc(Nc3ccccc3OC)n2)s1	12	12	-25	-1	13	14	x	x

Assay outcomes: PubChem, several laboratories
